High-throughput results from PubChem.
Sampled rows, rich in hits. Any-hit rate of the full collection: about 2.3%.
PfHsp90 yeast 2 = growth inhibition of yeast expressing Plasmodium Hsp90; S. cerevisiae expressing PfHsp90, BacTiter-Glo ATP, 48 h; yeast lacking PDR1 and PDR3 efflux regulators; inhibition, % at 9.4 µM; 310,000 tested, 0.32% active; AID 504621;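 active = every replicate shows inhibition above about 80%, whatever the replicate mean, limit read from the data; inconclusive = mean inhibition reaches the set limit but some replicate falls short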;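 note: 0% = DMSO neutral controls and 100% = 20 µM radicicol positive controls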
Arr AP2 block = blocks beta-arrestin peptide binding to AP2 adaptin; AID 504490; inhibition, % at 10 µM; 340,000 tested, 0.31% active; FITC-arrestin peptide / GST-AP2 beads, flow cytometry; AP2 beta2 appendage carries R879A mutation;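 active = inhibition above a set limit, near 3 SD of compounds lacking own fluorescence, cut at about 54% in these data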;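 note: plate controls were DMSO wells for no effect and 5 µM unlabelled arrestin peptide for full effect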
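System: GST-AP2 R879A glutathione beads; medium: PBS, Tween 20 0.05%, BSA 0.1%; reagent: fluorescein-tagged arrestin peptide at 50 nM final; schedule: pre-incubation 12 min, peptide binding 1 h, room temperature; detection: flow cytometry, FL1 (488/535 nm); read-out: inhibition as reduced fluorescein signal on beads, percent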
Glyco luc inh = blocks N-linked glycosylation in D54 reporter cells | 360,000 tested, 0.23% active | D54 ERlucT glycosylation luciferase reporter, 24 h; percent of 100 nM tunicamycin response | AID 588692 | reporter increase, % at 12.5 µM;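 active = mean luciferase reporter signal, scaled so untreated is 0 and the glycosylation-blocking control 100, at or above a set limit in every replicate; inconclusive = mean reaches the limit but not every replicate does; inactive = mean below the limit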;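 note: luciferase carries N-glycosylation sites so blocking glycosylation raises the light; 0% = median of neutral control wells and 100% = median of 100 nM tunicamycin wells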
HIV Env fusion = inhibitors of HIV Env-mediated cell fusion; 360,000 tested, 1.1% active; HeLa-JRFL Env/CEM21 cell fusion, luciferase; inhibition, % at 12.3 µM;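 active = mean replicate inhibition score of at least 50 and every replicate individually at or above 50; inconclusive = only one of the two criteria met; inactive = mean below 50 and not all replicates reaching 50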;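 note: 0% = plate neutral controls and 100% = maraviroc near 300 nM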
PAX8 reporter = inhibitors of PAX8 transcriptional activity in RMG-I cells; inhibition, % at 12.6 µM; 360,000 tested, 1.2% active; AID 652154; RMG-I TPO-luciferase reporter, SteadyGlo, 24 h;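 active = mean replicate inhibition at least 60% with every replicate also reaching 60%; inconclusive = only one of the two criteria is met; inactive = mean below 60% and not all replicates reaching 60%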;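 note: luciferase light reporting Pax8 driven TPO promoter activity; plate controls were median of neutral control wells for no effect and mitoxantrone controls for full effect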
Rtt109 Vps75 = blocks Candida albicans Rtt109/Vps75 acetyltransferase activity. purified Rtt109/Vps75, ThioGlo CoA-SH fluorescence, 4 h. inhibition, % at 34.9 µM. 330,000 tested, 0.16% active. AID 540336;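 active = inhibition of at least 50% in every replicate; inconclusive = best replicate reaches 50% inhibition but some replicates fall short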
Target sequence (Q5AAJ8 whole entry, looked up): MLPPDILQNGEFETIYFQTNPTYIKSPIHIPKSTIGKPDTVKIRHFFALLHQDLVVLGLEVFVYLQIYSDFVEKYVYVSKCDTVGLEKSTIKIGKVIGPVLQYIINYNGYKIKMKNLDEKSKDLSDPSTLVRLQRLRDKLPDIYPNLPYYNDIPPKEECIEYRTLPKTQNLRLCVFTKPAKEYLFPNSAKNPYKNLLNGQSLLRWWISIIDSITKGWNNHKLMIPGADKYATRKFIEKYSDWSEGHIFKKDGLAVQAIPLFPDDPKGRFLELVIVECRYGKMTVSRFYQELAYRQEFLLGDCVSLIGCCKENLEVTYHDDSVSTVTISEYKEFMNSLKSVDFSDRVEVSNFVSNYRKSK
The depositor's hits bear a star; i = inactive; ? = inconclusive; / = not tested or not shown; [ ] = remark or other dose.

SMILES | PfHsp90 yeast 2 | Arr AP2 block | Glyco luc inh | HIV Env fusion | PAX8 reporter | Rtt109 Vps75
O=c1[nH]c(CSc2nc(-c3ccccc3)cs2)nc2ccccc12 | 18.4 | -7.4 | 0.5 | 14.9 | 16.8 | -0.6
c1cnc2ccc(C(c3nnnn3C3CCCCC3)N3CCCCC3)cc2c1 (stereo not drawn) | -4.2 | -3.2 | -1.5 | 105.3* | -18.2 | 17.5
C[C@@H]1CN([C@H](C)CO)C(=O)c2cccc(NC(=O)Nc3cccc4ccccc34)c2O[C@@H]1CN(C)Cc1ccc(-c2ccccc2)cc1 | / | / | / | 6.0[16.7 µM] | / | /
CC(C)(C)NCC(O)CON=C1c2ccccc2-c2ccccc21 (stereo not drawn) | -5.3 | -10.9 | 35.3* | -28.3 | -2.5 | 7.8
COc1ccc2sc(N(CCCN(C)C)C(=O)c3ccc(S(=O)(=O)N4CCCC4)cc3)nc2c1 | -7.1 | 2.0 | -4.0 | -15.1 | -16.3 | 9.4
C[C@H]1CCCCO[C@H](CN(C)S(=O)(=O)c2ccc(F)cc2)[C@@H](C)CN([C@@H](C)CO)C(=O)c2cc(NS(=O)(=O)c3ccc(Cl)cc3)ccc2O1 | / | / | / | 10.9[16.7 µM] | 89.0* | /
Cc1ccc(S(=O)(=O)N(C)C[C@H]2OCc3cnnn3CCCC(=O)N([C@H](C)CO)C[C@H]2C)cc1 | / | / | 1.1 | 4.9 | ? | /
C[C@@H]1CN([C@@H](C)CO)C(=O)c2cc(NC(=O)c3ccncc3)ccc2O[C@H]1CN(C)Cc1ccc(Oc2ccccc2)cc1 | / | / | / | 15.5[16.7 µM] | 23.5 | /
Cc1cccc(N=CC=C2OC(C)(C)C(C)(C)O2)c1 | 37.3 | -0.3 | 1.5 | 2.3 | -8.1 | -1.8
Cc1ccc(S(=O)(=O)CCC(=O)Nc2sccc2C(N)=O)cc1 | -2.7 | 12.9 | -3.5 | -13.6 | 8.2 | 7.6
Cc1nc(N2[C@@H](C#N)[C@@H](c3ccccc3)[C@@H]2CO)sc1C | / | / | / | / | -7.6 | /
O=C1CCCN1c1ccc(S(=O)(=O)NCCOc2ccccc2)cc1 | -9.0 | -2.8 | -0.2 | 30.5 | 10.0 | 5.8
C[C@@H]1CCCCO[C@H](CN(C)S(=O)(=O)c2ccc(F)cc2)[C@H](C)CN([C@@H](C)CO)C(=O)c2cc(NS(=O)(=O)c3ccc(Cl)cc3)ccc2O1 | / | / | / | 28.1[16.7 µM] | 81.0* | /
CC(=O)NC(CC(=O)NC1CCCc2ccccc21)c1ccccc1 (stereo not drawn) | 3.5 | 2.6 | 2.3 | -11.0 | 11.5 | 57.4*
O=c1[nH]c(=O)n([C@H]2C[C@H](O)[C@@H](CO)O2)cc1I | -5.0 | -1.8 | 55.1* | -71.2 | -11.4 | -8.7
CC(=O)Nc1cccc(-c2ccnc3c2CC(C)(C(=O)NCCC(F)(F)F)O3)c1 (stereo not drawn) | / | / | 25.0* | -12.9 | 15.5 | /
C=CCNC(=O)[C@@H]1[C@H]2C(=O)O[C@H](c3ccccc3)[C@H](c3ccccc3)N2[C@H](c2ccccc2OCCO)[C@@]12C(=O)N(C(=O)OCCOC)c1ccccc12 | / | / | / | -37.5[16.7 µM] | 86.8* | /
COc1cc(-c2noc(C)c2/C=C/c2ccc(N)cc2)cc(OC)c1OC | -23.8 | 1.8 | 43.4* | / | 78.6* | -0.8
COCCn1c(SCC(=O)N2CCCC2)nnc1C(C)C | -3.9 | 7.2 | -0.2 | / | / | -9.4
COc1ccc(CCNc2ccc(C(CC(N)=O)NC(=O)c3ccc(Br)cc3)cc2[N+](=O)[O-])cc1 (stereo not drawn) | -9.9 | 14.1 | 1.1 | 9.7 | 2.8 | -2.4
CC1(Cc2cc(Cl)ccc2C(F)(F)F)C(=O)Nc2cc(F)ccc21 (stereo not drawn) | / | / | -3.7 | / | / | /
Cc1ccccc1CNC(=O)CCCn1ncn2c(cc3occc32)c1=O | -3.1 | 29.9 | 1.7 | 0.8 | -9.0 | 5.4
CCCN(CCC)C(=O)c1cc2c(=O)n3cccc(C)c3nc2s1 | -25.5 | 15.7 | -1.9 | 58.2* | -2.3 | 6.5
Cc1ccc2c(c1)[nH]c1c(N3CCN(Cc4ccccc4)CC3)ncnc12 | -9.7 | -6.8 | 9.1 | 62.6* | / | 7.4
COC(=O)c1ccsc1NC(=O)CCS(=O)(=O)c1ccccc1 | 4.2 | 4.0 | -9.4 | 24.3 | 84.3* | 7.2
SMILES | PfHsp90 yeast 2 | Arr AP2 block | Glyco luc inh | HIV Env fusion | PAX8 reporter | Rtt109 Vps75
Cc1ccc(S(=O)(=O)N(C)C[C@H]2Oc3ccc(NC(=O)Cc4ccccc4)cc3C(=O)N([C@H](C)CO)C[C@@H]2C)cc1 | / | / | / | / | 83.9* | /
CC1CC(C)(C)N2C(=O)C3(Nc4ccccc4S3)c3cccc1c32 (stereo not drawn) | 18.6 | -9.1 | -2.5 | / | / | 14.7
CNC[C@H]1Oc2c(NC(=O)Nc3ccc4c(c3)OCO4)cccc2C(=O)N([C@H](C)CO)C[C@@H]1C | / | / | / | 63.8*[16.7 µM] | -23.8 | /
CCc1ccc(/C=C2\SC(=S)N(CCCC(=O)NC3=NCCS3)C2=O)cc1 | / | / | -4.3 | 59.1* | 12.7 | /
C[C@@H]1CC=C[C@H]2[C@H]1C(=O)N(Cc1ccccc1)[C@H]2c1ccoc1 | / | -2.7 | 3.7 | -7.1 | -9.7 | 1.2
COc1ccc(S(=O)(=O)Nc2ccc3c(c2)CC(=O)N([C@H](C)CO)C[C@@H](C)[C@H](CN(C)Cc2ccc(Oc4ccccc4)cc2)O3)cc1 | / | / | / | -7.1[16.7 µM] | -4.8 | /
O=C(O)c1ccc(-n2ncc(Cl)c(Cl)c2=O)cc1 | / | / | 2.5 | / | / | /
COc1ccc(Nc2nc(N3CCCC3)c3ccccc3n2)cc1 | -12.5 | 2.6 | -2.6 | / | / | ?
O=C(Nc1cccc(F)c1)c1cc(S(=O)(=O)N2CCC(C(=O)O)CC2)ccc1F | / | 6.2 | 1.4 | 76.7* | / | -1.2
C[C@@H]1CN([C@H](C)CO)C(=O)c2cc(-c3cccnc3)cnc2O[C@H]1CN(C)C(=O)NC1CCCC1 | / | / | / | 17.2[16.7 µM] | / | /
CCCC(=O)N1CCN(c2ccc(NC(=O)c3ccc([N+](=O)[O-])o3)cc2)CC1 | -23.1 | 10.3 | -19.8 | i | 90.4* | -9.7
COC(=O)CN1C(=S)N(C)C(=O)C1CC(=O)Nc1ccccc1 (stereo not drawn) | 31.6 | 4.4 | 2.2 | / | 114.6* | 9.1
COC(=O)[C@@]1(C)[C@H]2C(=O)N(Cc3ccccc3)C(=O)[C@H]2[C@H]2CN=C(SCc3ccc(C#N)cc3)N21 | -10.8 | 13.4 | -0.7 | 75.2* | -7.7 | 7.8
O=C1CC(c2ccccc2)Cc2nc(N3CCc4ccccc4C3)ncc21 (stereo not drawn) | / | 10.5 | -0.9 | 4.6 | / | -10.1
C[C@H](CO)N1C[C@H](C)[C@@H](CN(C)C(=O)Cc2ccncc2)Oc2ncc(C#C[C@@H](C)O)cc2C1=O | / | / | / | 3.2[16.7 µM] | 12.7 | /
Cc1ccc(S(=O)(=O)Nc2ccc3c(c2)C(=O)N([C@@H](C)CO)C[C@@H](C)[C@@H](CN(C)Cc2ccc(C(F)(F)F)cc2)OCCCC[C@H](C)O3)cc1 | / | / | / | 15.5[16.7 µM] | 87.1* | /
CCN(C(=O)c1cc2c(=O)[nH]c3ccc(C)cc3c2s1)c1ccc(F)cc1 | 15.9 | 12.1 | 3.3 | -16.1 | 20.9 | -6.3
Cc1ccc(O)c(C(=O)C=Cc2ccccc2)c1 | -7.5 | 26.6 | 30.0* | -31.6 | / | 0.5
O=C(/C=C/c1ccccc1)CCN1CCOCC1 | 106.7* | -0.4 | 9.0 | -450.2 | 29.2 | 3.5
CC(C)(C)NC(=O)CSc1nc(-c2ccccc2)c(-c2ccccc2)[nH]1 | / | -4.8 | -6.0 | 63.8* | / | 1.0
C=C1C(=O)[C@]23C[C@H]1CC[C@H]2[C@]1(C)[C@@H](OC(C)=O)CC[C@@](C)(C(=O)OC)[C@H]1C[C@@H]3OC(C)=O | / | / | -19.9 | -14.7 | 116.7* | /
